Data taken from ChEMBL document CHEMBL4251683, “Improved Dose-Response Relationship of (+)-Discodermolide-Taxol Hybrid Congeners” (2018).
The source made the active and inactive calls.

What was measured:
HCC1143 = assay: Antiproliferative activity against human HCC1143 cells after 3 to 7 days by SRB assay; type: functional, cell-based
Outline: (§1)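 Sulforhodamine B total-protein read-out on adherent cells maintained in RPMI with 10% FBS. Seeding was 900–4000 cells per well depending on line, with 24 h allowed for attachment. Six replicate wells per concentration, exposure for three cell doublings (3 to 7 days); DMSO final below 0.01%. Logistic sigmoidal fit by nonlinear least squares gave EC50, EMax and AUC; experiments repeated at least three times.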

BT-549 [1] = assay: Induction of cell death in human BT549 cells at EC80 concentration after 3 to 6 days by DAPI staining based flow cytometry; type: functional
Outline: (§2)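 Compounds given at approximately EC80 (taken from the cell's own dose-response data) for 3 to 6 days depending on line. Floating and trypsinized adherent cells were pooled, washed 3–5 times in warm PBS, and stained with DAPI (1/10,000) in PBS with 4% FBS on ice. Flow cytometry counted 10 000 cells per gate: dead = DAPI+, senescent = SSC+ DAPI−. Duplicate experiments, mean ± SEM.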

MDA-MB-468 [2] = assay: Induction of senescence in human MDA-MB-468 cells at EC80 concentration after 3 to 6 days by DAPI staining based flow cytometry; type: functional; outline: as §2
Bos taurus = organism: Bos taurus; assay: Induction of bovine brain tubulin alpha polymerization assessed as alpha tubulin expression by measuring pellet/supernatant and pellet fraction level at 3 uM after 1 hr by immunoblot method (reference value: 10.4%)
Outline: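 Purified bovine brain tubulin incubated 30 min at 37 °C with 3 μM compound in MEM–glycerol buffer, 2 mM GTP, pH 6.9. Spun at 120000g, 37 °C, 1 h. Supernatant and SDS-solubilized pellet run on SDS-PAGE, α-tubulin quantified by Western blot, % polymerized calculated as P/(S + P).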

MDA-MB-468 [3] = assay: Induction of senescence in human MDA-MB-468 cells assessed as increase in PAI1 mRNA expression level at EC80 concentration after 6 days by qRT-PCR analysis; type: functional, cell-based
Outline: (§3)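 Cells treated 6 days at EC80 doses (derived from dose-response data) and analysed for SASP transcripts by qRT-PCR. Expression was normalised to cyclophilin B and expressed relative to vehicle-treated asynchronous cells. Bars are mean ± SEM (n = 2).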

MDA-MB-468 [4] = assay: Induction of cell death in human MDA-MB-468 cells at EC80 concentration after 3 to 6 days by DAPI staining based flow cytometry; type: functional; outline: as §2
BT-549 [5] = assay: Induction of senescence in human BT549 cells at EC80 concentration after 3 to 6 days by DAPI staining based flow cytometry; type: functional; outline: as §2
MCF7 = assay: Antiproliferative activity against human MCF7 cells after 3 to 7 days by SRB assay; type: functional, cell-based; outline: as §1
Hs-578T [6] = assay: Antiproliferative activity against human Hs578T cells after 3 to 7 days by SRB assay; type: functional, cell-based; outline: as §1
MDA-MB-157 = assay: Antiproliferative activity against human MDA-MB-157 cells after 3 to 7 days by SRB assay; type: functional, cell-based; outline: as §1
MDA-MB-468 [7] = assay: Antiproliferative activity against human MDA-MB-468 cells after 3 to 7 days by SRB assay; type: functional, cell-based; outline: as §1
HEY [8] = assay: Antiproliferative activity against human HEY cells after 3 to 7 days by SRB assay; type: functional, cell-based; outline: as §1
Hs-578T [9] = assay: Induction of senescence in human Hs578T cells at EC80 concentration after 3 to 6 days by DAPI staining based flow cytometry; type: functional; outline: as §2
HEY [10] = assay: Induction of senescence in human HEY cells assessed as increase in IL-8 mRNA expression level at EC80 concentration after 6 days by qRT-PCR analysis; type: functional, cell-based; outline: as §3
BT-20 = assay: Antiproliferative activity against human BT20 cells after 3 to 7 days by SRB assay; type: functional, cell-based; outline: as §1
BT-549 [11] = assay: Antiproliferative activity against human BT549 cells after 3 to 7 days by SRB assay; type: functional, cell-based; outline: as §1
MDA-MB-468 [12] = assay: Induction of senescence in human MDA-MB-468 cells assessed as increase in IL-8 mRNA expression level at EC80 concentration after 6 days by qRT-PCR analysis; type: functional, cell-based; outline: as §3
Hs-578T [13] = assay: Induction of cell death in human Hs578T cells at EC80 concentration after 3 to 6 days by DAPI staining based flow cytometry; type: functional; outline: as §2
A549 = assay: Antiproliferative activity against human A549 cells after 3 to 7 days by SRB assay; type: functional, cell-based; outline: as §1
HEY [14] = assay: Induction of senescence in human HEY cells at EC80 concentration after 3 to 6 days by DAPI staining based flow cytometry; type: functional; outline: as §2
HEY [15] = assay: Induction of senescence in human HEY cells assessed as increase in CXCL1 mRNA expression level at EC80 concentration after 6 days by qRT-PCR analysis; type: functional, cell-based; outline: as §3
HEY [16] = assay: Induction of senescence in human HEY cells assessed as increase in PAI1 mRNA expression level at EC80 concentration after 6 days by qRT-PCR analysis; type: functional, cell-based; outline: as §3
MDA-MB-468 [17] = assay: Induction of senescence in human MDA-MB-468 cells assessed as increase in CXCL1 mRNA expression level at EC80 concentration after 6 days by qRT-PCR analysis; type: functional, cell-based; outline: as §3

Measured: Activity

C=C/C=C\[C@H](C)[C@H](OC(=O)NCCCNC(=O)c1ccc(C2(C(F)(F)F)N=N2)cc1)[C@@H](C)[C@H](O)[C@@H](C)C/C(C)=C\[C@H](C)[C@@H](O)[C@@H](C)/C=C\[C@@H](O)C[C@@H]1OC(=O)[C@H](C)[C@@H](O)[C@H]1C
56.1%: Bos taurus
inactive: Hs-578T [13]
10 - 15%: HEY [14]
<10%: MDA-MB-468 [2] | BT-549 [5]
15 - 18%: Hs-578T [9]
active: all other assays above

C=C/C=C\[C@H](C)[C@H](OC(=O)NCCNC(=O)c1ccc(N=[N+]=[N-])cc1)[C@@H](C)[C@H](O)[C@@H](C)C/C(C)=C\[C@H](C)[C@@H](O)[C@@H](C)/C=C\[C@@H](O)C[C@@H]1OC(=O)[C@H](C)[C@@H](O)[C@H]1C
54.6%: Bos taurus
active: BT-549 [1] | MDA-MB-468 [4] | HEY [10] | HEY [15] | HEY [16]
15 - 18%: Hs-578T [9]
<10%: MDA-MB-468 [2] | BT-549 [5]
inactive: Hs-578T [13]
10 - 15%: HEY [14]

C=C/C=C\[C@H](C)[C@H](OC(=O)NCCCNC(=O)c1ccc(N=[N+]=[N-])cc1)[C@@H](C)[C@H](O)[C@@H](C)C/C(C)=C\[C@H](C)[C@@H](O)[C@@H](C)/C=C\[C@@H](O)C[C@@H]1OC(=O)[C@H](C)[C@@H](O)[C@H]1C
15 - 18%: Hs-578T [9]
<10%: MDA-MB-468 [2] | BT-549 [5]
64.2%: Bos taurus
10 - 15%: HEY [14]
inactive: Hs-578T [13]
active: all other assays above

C=C/C=C\[C@H](C)[C@H](OC(=O)NCCCNC(=O)c1cccc(N=[N+]=[N-])c1)[C@@H](C)[C@H](O)[C@@H](C)C/C(C)=C\[C@H](C)[C@@H](O)[C@@H](C)/C=C\[C@@H](O)C[C@@H]1OC(=O)[C@H](C)[C@@H](O)[C@H]1C
<10%: MDA-MB-468 [2] | BT-549 [5]
60%: Bos taurus
inactive: Hs-578T [13]
15 - 18%: Hs-578T [9]
10 - 15%: HEY [14]
active: all other assays above
